Reference: ChEMBL document CHEMBL1124216, “A novel class of potential central nervous system agents. 3-Phenyl-2-(1-piperazinyl)-5H-1-benzazepines” (1988)

System: Mus musculus
Test: Antiexploratory activity (EXPL) of mice determined by an antimex activity meter,100 mg/kg of dose was administered perorally; No inhibition
Format: functional
Conditions: not given

Structure (SMILES) | Inhibition [%]
CCc1ccc2c(c1)CC=C(c1ccccc1)C(N1CCN(C(C)C)CC1)=N2.O=C(O)/C=C/C(=O)O | <30
CCCCN1CCN(C2=Nc3ccc(CC)cc3CC=C2c2ccccc2)CC1.O=C(O)/C=C/C(=O)O | <30
CCCN1CCN(C2=Nc3ccc(CC)cc3CC=C2c2ccccc2)CC1.O=C(O)/C=C/C(=O)O | <30

System: Mus musculus
Test: 3,4 -Dihydroxy phenylacetic acid (DOPAC) levels in mouse brain at 10 mg/kg dose.
Format: functional
Conditions: not given
In short: (§1)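 Male Std-ddY mice, 20-25 g, dosed orally with compound in 0.5% aqueous tragacanth. DOPAC was measured fluorometrically after purification by column chromatography on Sephadex G-10 and QAE-Sephadex. Brains from five mice per compound were pooled for each determination.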

Structure (SMILES) | Control [%]
Cl.Cl.OCCN1CCN(C2=Nc3ccccc3CC=C2c2ccc(F)cc2)CC1 | 262
CCCN1CCN(C2=Nc3ccccc3CC=C2c2ccc(F)cc2)CC1.O=C(O)/C=C/C(=O)O | 166

System: Mus musculus
Test: Antiexploratory activity (EXPL) of mice determined by an antimex activity meter, 50 mg/kg of dose was administered perorally; Slight inhibition (31-50%)
Format: functional
Conditions: route oral

Structure (SMILES) | inhibition in vivo at 50 mg/kg [%]
Fc1ccc(C2=CCc3ccccc3N=C2N2CCNCC2)cc1 | 31
O=C(CCCN1CCN(C2=Nc3ccccc3CC=C2c2ccc(Cl)cc2)CC1)c1ccc(F)cc1 | 31

System: Mus musculus
Test: 3,4 -Dihydroxy phenylacetic acid (DOPAC) levels in mouse brain at 50 mg/kg dose.
Format: functional
Conditions: not given
In short: as §1

Structure (SMILES) | Control [%]
Cl.Cl.OCCN1CCN(C2=Nc3ccccc3CC=C2c2ccc(F)cc2)CC1 | 369
CCCN1CCN(C2=Nc3ccccc3CC=C2c2ccc(F)cc2)CC1.O=C(O)/C=C/C(=O)O | 317

System: Mus musculus
Test: The homovanillic acid (HVA) levels in mouse brain at 10 mg/kg of dose.
Format: functional
Conditions: not given
In short: (§2)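 Mice dosed orally in 0.5% aqueous tragacanth; brains of five mice per compound pooled. Homovanillic acid measured in brain extracts and reported as brain level.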

Structure (SMILES) | Control [%]
Cl.Cl.OCCN1CCN(C2=Nc3ccccc3CC=C2c2ccc(F)cc2)CC1 | 243
CCCN1CCN(C2=Nc3ccccc3CC=C2c2ccc(F)cc2)CC1.O=C(O)/C=C/C(=O)O | 328

System: Mus musculus
Test: Antimaximal electroshock seizure (MES) activity in mice after peroral administration of 100 mg/kg of compound; 5/5
Format: functional
Conditions: route oral

Structure (SMILES) | Activity
CCc1ccc2c(c1)CC=C(c1ccccc1)C(N1CCN(C(C)C)CC1)=N2.O=C(O)/C=C/C(=O)O | 5
CCc1ccc2c(c1)CC=C(c1ccccc1)C(N1CCN(C)CC1)=N2.Cl.Cl | 5

System: Mus musculus
Test: Exploratory activity of mice determined by an antimex activity meter, 50 mg/kg of dose was administered perorally
Format: functional
Conditions: Mus musculus, po
In short: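 Male Std-ddY mice (20-25 g), five per dose; compound in 0.5% aqueous tragacanth given orally. Two hours later each mouse placed in an Animex activity meter cage and locomotor activity counted for 3 min. Mean suppression expressed as percent inhibition of control; ED50 by Litchfield-Wilcoxon.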

Structure (SMILES) | inhibition in vivo at 50 mg/kg [%]
Cl.Cl.OCCN1CCN(C2=Nc3ccccc3CC=C2c2ccc(F)cc2)CC1 | 68.4
CCCN1CCN(C2=Nc3ccccc3CC=C2c2ccc(F)cc2)CC1.O=C(O)/C=C/C(=O)O | 61.4

System: Mus musculus
Test: The homovanillic acid (HVA) levels in mouse brain at 50 mg/kg of dose.
Format: functional
Conditions: not given
In short: as §2

Structure (SMILES) | Control [%]
Cl.Cl.OCCN1CCN(C2=Nc3ccccc3CC=C2c2ccc(F)cc2)CC1 | 349
CCCN1CCN(C2=Nc3ccccc3CC=C2c2ccc(F)cc2)CC1.O=C(O)/C=C/C(=O)O | 557

System: Mus musculus
Test: Antireserpine activity (RES) of mice after peroral administration of 50 mg/kg of compound; No inhibition
Format: functional
Conditions: route oral

Structure (SMILES) | inhibition in vivo at 50 mg/kg [%]
O=C(CCCN1CCN(C2=Nc3ccccc3CC=C2c2ccc(Cl)cc2)CC1)c1ccc(F)cc1 | < 30

System: Mus musculus
Test: Antimaximal electroshock seizure (MES) activity in mice after peroral administration of 10 mg/kg of compound; 0/5
Format: functional
Conditions: route oral

Structure (SMILES) | Activity
CCc1ccc2c(c1)CC=C(c1ccccc1)C(N1CCN(C(C)C)CC1)=N2.O=C(O)/C=C/C(=O)O | 0
CCc1ccc2c(c1)CC=C(c1ccccc1)C(N1CCN(C)CC1)=N2.Cl.Cl | 0

System: Mus musculus
Test: Antimaximal electroshock seizure (MES) activity in mice after peroral administration of 100 mg/kg of compound; 0/5
Format: functional
Conditions: route oral

Structure (SMILES) | Activity
CCCCN1CCN(C2=Nc3ccc(CC)cc3CC=C2c2ccccc2)CC1.O=C(O)/C=C/C(=O)O | 0
CCCN1CCN(C2=Nc3ccc(CC)cc3CC=C2c2ccccc2)CC1.O=C(O)/C=C/C(=O)O | 0

System: Mus musculus
Test: Antiexploratory activity (EXPL) of mice determined by an antimex activity meter, 50 mg/kg of dose was administered perorally; Moderate inhibition (51-71%)
Format: functional
Conditions: route oral

Structure (SMILES) | inhibition in vivo at 50 mg/kg [%]
Cl.Cl.OCCN1CCN(C2=Nc3ccccc3CC=C2c2ccc(F)cc2)CC1 | 51
CCCN1CCN(C2=Nc3ccccc3CC=C2c2ccc(F)cc2)CC1.O=C(O)/C=C/C(=O)O | 51

System: Canis familiaris
Test: Inhibition of apomorphine induced emesis in dogs at 1 mg/kg of dose.
Format: functional
Conditions: Canis lupus familiaris
In short: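 Beagle dogs (10-15 kg), groups of three, given compound po in a gelatin capsule; 2 h later apomorphine hydrochloride 0.3 mg/kg sc. Vomiting counted for 1 h; mean inhibition as percent of control. ED50 is the dose giving 50% inhibition of emesis, by Litchfield-Wilcoxon.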

Structure (SMILES) | inhibition in vivo at 1 mg/kg [%]
Cl.Cl.OCCN1CCN(C2=Nc3ccccc3CC=C2c2ccc(F)cc2)CC1 | 100
CCCN1CCN(C2=Nc3ccccc3CC=C2c2ccc(F)cc2)CC1.O=C(O)/C=C/C(=O)O | 100

System: Mus musculus
Test: Exploratory activity of mice determined by an antimex activity meter, 10 mg/kg of dose was administered perorally
Format: functional
Conditions: route oral

Structure (SMILES) | inhibition in vivo at 10 mg/kg [%]
Cl.Cl.OCCN1CCN(C2=Nc3ccccc3CC=C2c2ccc(F)cc2)CC1 | 19.6
CCCN1CCN(C2=Nc3ccccc3CC=C2c2ccc(F)cc2)CC1.O=C(O)/C=C/C(=O)O | 18.5

System: Mus musculus
Test: Antireserpine activity (RES) of mice after peroral administration of 50 mg/kg of compound; Slight inhibition (31-50%)
Format: functional
Conditions: route oral

Structure (SMILES) | inhibition in vivo at 50 mg/kg [%]
Fc1ccc(C2=CCc3ccccc3N=C2N2CCNCC2)cc1 | 31

System: Mus musculus
Test: Antitremorine activity(TRM) of mice after peroral administration of 100 mg/kg of compound; Slight inhibition (31-50%)
Format: functional
Conditions: route oral

Structure (SMILES) | inhibition in vivo at 100 mg/kg [%]
CCCCN1CCN(C2=Nc3ccc(CC)cc3CC=C2c2ccccc2)CC1.O=C(O)/C=C/C(=O)O | 31
CCCN1CCN(C2=Nc3ccc(CC)cc3CC=C2c2ccccc2)CC1.O=C(O)/C=C/C(=O)O | 31

System: Mus musculus
Test: Antitremorine activity(TRM) of mice after peroral administration of 100 mg/kg of compound; Moderate inhibition (51-71%)
Format: functional
Conditions: route oral

Structure (SMILES) | inhibition in vivo at 100 mg/kg [%]
CCc1ccc2c(c1)CC=C(c1ccccc1)C(N1CCN(C(C)C)CC1)=N2.O=C(O)/C=C/C(=O)O | 51
CCc1ccc2c(c1)CC=C(c1ccccc1)C(N1CCN(C)CC1)=N2.Cl.Cl | 51

System: Mus musculus
Test: Antiexploratory activity (EXPL) of mice determined by an antimex activity meter, 10 mg/kg of dose was administered perorally; No inhibition
Format: functional
Conditions: route oral

Structure (SMILES) | inhibition in vivo at 10 mg/kg [%]
Cl.Cl.OCCN1CCN(C2=Nc3ccccc3CC=C2c2ccc(F)cc2)CC1 | < 30
CCCN1CCN(C2=Nc3ccccc3CC=C2c2ccc(F)cc2)CC1.O=C(O)/C=C/C(=O)O | < 30

System: Mus musculus
Test: Antireserpine activity (RES) of mice after peroral administration of 100 mg/kg of compound; No inhibition
Format: functional
Conditions: route oral

Structure (SMILES) | inhibition in vivo at 100 mg/kg [%]
CCc1ccc2c(c1)CC=C(c1ccccc1)C(N1CCN(C(C)C)CC1)=N2.O=C(O)/C=C/C(=O)O | < 30
CCc1ccc2c(c1)CC=C(c1ccccc1)C(N1CCN(C)CC1)=N2.Cl.Cl | < 30
CCCCN1CCN(C2=Nc3ccc(CC)cc3CC=C2c2ccccc2)CC1.O=C(O)/C=C/C(=O)O | < 30
CCCN1CCN(C2=Nc3ccc(CC)cc3CC=C2c2ccccc2)CC1.O=C(O)/C=C/C(=O)O | < 30
